Data published in ChEMBL document CHEMBL1154888, “Discorhabdins from the Korean marine sponge Sceptrella sp” (J Nat Prod, 2010).
≈ marks a conversion by molar mass, not a printed value.

Assays:
Proteus vulgaris = test: Antibacterial activity against Proteus vulgaris ATCC 3851; type: functional
Bacillus subtilis = test: Antibacterial activity against Bacillus subtilis ATCC 6633; type: functional
Salmonella enterica = test: Antibacterial activity against Salmonella Typhimurium ATCC 14028; type: functional, Salmonella enterica subsp. enterica serovar Typhimurium
Staphylococcus aureus = test: Antibacterial activity against Staphylococcus aureus […]; type: functional
Micrococcus luteus = test: Antibacterial activity against Micrococcus luteus IFO 12708; type: functional
K562 = test: Cytotoxicity against human K562 cells assessed as viable cells after 72 hrs by MTS/PMS assay; type: functional, cell-based; settings: K562, 72 h
Escherichia coli = test: Antibacterial activity against Escherichia coli ATCC 25922; type: functional
Sortase A = target: T1, Sortase A (Staphylococcus aureus, UniProt Q9S446); test: Inhibition of Staphylococcus aureus sortase A after 1 hr in the presence of fluorescent peptide Dabcul-QALPETGEE-Edans by fluorimetry
T1 sequence (Q9S446 whole entry): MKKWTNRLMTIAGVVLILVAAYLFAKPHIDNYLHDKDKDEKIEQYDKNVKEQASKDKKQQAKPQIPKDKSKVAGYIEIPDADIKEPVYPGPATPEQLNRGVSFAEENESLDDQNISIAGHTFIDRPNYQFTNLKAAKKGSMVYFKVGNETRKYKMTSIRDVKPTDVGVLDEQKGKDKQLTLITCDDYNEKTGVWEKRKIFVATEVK
Outline: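 p-Hydroxymercuribenzoic acid (p-HMB) run alongside as the positive control.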

[1] = target: T2, Sortase A (Staphylococcus aureus) (UniProt Q9S446); test: Selectivity ratio, inhibition of recombinant sortase A from Staphylococcus aureus of drug over the para-(hydroxymercury)benzoic acid sodium salt
T2 sequence (whole entry): T1 sequence (Q9S446 whole entry)

SMILES | MIC (Proteus vulgaris) | MIC (Bacillus subtilis) | MIC (Salmonella enterica) | MIC (Staphylococcus aureus) | MIC (Micrococcus luteus) | IC50 (K562) | MIC (Escherichia coli) | IC50 (Sortase A) | Selectivity ratio [1]
O=C1C2=C3C4=[N+](CCc5c[nH]c1c54)C1C[C@@]34C[C@@H](N2)SC4=CC1=O | > 100 µg/mL | 25 µg/mL | > 100 µg/mL | 100 µg/mL | 6.25 µg/mL | 6.1 µM | > 100 µg/mL | – | –
O=C1C=C[C@]2(C=C1Br)CCNC1=C2C2=NCCc3c[nH]c(c32)C1=O | 25 µg/mL (≈ 65.1 µM) | 50 µg/mL (≈ 130 µM) | 50 µg/mL (≈ 130 µM) | 100 µg/mL (≈ 260 µM) | 50 µg/mL (≈ 130 µM) | 1.3 µM | > 100 µg/mL | 186 µM | –
O=C1C2=C3C4=[N+](CCc5c[nH]c1c54)C1[C@H](O)CC(=O)[C@@]3(C[C@@H](O)N2)[C@H]1O | > 100 µg/mL | > 100 µg/mL | > 100 µg/mL | > 100 µg/mL | 50 µg/mL | 2.2 µM | > 100 µg/mL | 6.5 µM | 10
O=C1C2=C3C4=[N+](CCc5c[nH]c1c54)C1[C@H](O)C=C4S[C@@H](C[C@@]43[C@H]1O)N2 | 50 µg/mL | 100 µg/mL | > 100 µg/mL | > 100 µg/mL | 25 µg/mL | 2.5 µM | > 100 µg/mL | 192 µM | –
O=C1C2=C3C4=[N+](CCc5c[nH]c1c54)C1C[C@@]34C[C@@H](N2)SC4=C[C@H]1O | 50 µg/mL | 25 µg/mL | > 100 µg/mL | > 100 µg/mL | 25 µg/mL | 2.1 µM | > 100 µg/mL | 75.7 µM | –
CO[C@H]1C2C(=O)C=C3S[C@H]4C[C@]31C1=C(N4)C(=O)c3[nH]cc4c3C1=[N+]2CC4 | 100 µg/mL | 50 µg/mL | 100 µg/mL | 50 µg/mL | 12.5 µg/mL | 2.5 µM | > 100 µg/mL | 146 µM | –
O=C1C2=C3C4=[N+](CCc5c[nH]c1c54)C1C(=O)C=C4S[C@@H](C[C@@]43[C@H]1O)N2 | 100 µg/mL | 25 µg/mL | 100 µg/mL | 50 µg/mL | 12.5 µg/mL | 4.5 µM | > 100 µg/mL | 130 µM | –
O=C1C=C[C@@]23C[C@@H](NC4=C2C2=NCCc5c[nH]c(c52)C4=O)SC3=C1 [1-DEBROMODISCORHABDIN B] | 50 µg/mL (≈ 149 µM) | 12.5 µg/mL (≈ 37.3 µM) | 50 µg/mL (≈ 149 µM) | 25 µg/mL (≈ 74.5 µM) | 25 µg/mL (≈ 74.5 µM) | 25 µM | > 100 µg/mL | 160 µM | –
O=C1C=C2S[C@H]3C[C@]2(C=C1Br)C1=C(N3)C(=O)c2[nH]cc3c2C1=NCC3 [(+)-DISCORHABDIN B] | 3.12 µg/mL (≈ 7.54 µM) | 12.5 µg/mL (≈ 30.2 µM) | 100 µg/mL (≈ 241 µM) | 50 µg/mL (≈ 121 µM) | 25 µg/mL (≈ 60.3 µM) | 7.2 µM | > 100 µg/mL | 132 µM | –
CC1(C)S[C@@H]2[C@H](NC(=O)[C@H](N)c3ccccc3)C(=O)N2[C@H]1C(=O)O [AMPICILLIN] | 3.12 µg/mL (≈ 8.93 µM) | 1.56 µg/mL (≈ 4.46 µM) | 3.12 µg/mL (≈ 8.93 µM) | 1.56 µg/mL (≈ 4.46 µM) | 1.56 µg/mL (≈ 4.46 µM) | – | 12.5 µg/mL (≈ 35.8 µM) | – | –
O=C1C=CC2(C=C1)CCNC1=C2C2=NCCc3c[nH]c(c32)C1=O [DIDEBROMODISCORHABDIN C] | > 100 µg/mL | > 100 µg/mL | > 100 µg/mL | > 100 µg/mL | > 100 µg/mL | 21 µM | > 100 µg/mL | 127 µM | –
O=C1C2=C(C3=NCCc4c[nH]c1c43)C1(C=C(Br)C(O)C(Br)=C1)CCN2 (centres undefined) [DIHYDRODISCORHABDIN C] | > 100 µg/mL | 100 µg/mL (≈ 215 µM) | > 100 µg/mL | > 100 µg/mL | 100 µg/mL (≈ 215 µM) | 20.2 µM | > 100 µg/mL | > 300 µM | –
O=C1C(Br)=CC2(C=C1Br)CCNC1=C2C2=NCCc3c[nH]c(c32)C1=O [DISCORHABDIN C] | 50 µg/mL (≈ 108 µM) | 25 µg/mL (≈ 54 µM) | > 100 µg/mL | > 100 µg/mL | 12.5 µg/mL (≈ 27 µM) | 25.2 µM | > 100 µg/mL | 165 µM | –
COc1cccc2c1C(=O)c1c(O)c3c(c(O)c1C2=O)C[C@@](O)(C(=O)CO)C[C@@H]3O[C@H]1C[C@H](N)[C@H](O)[C@H](C)O1 [DOXORUBICIN] | – | – | – | – | – | 8.5 µM | – | – | –
O=C1C(NCCc2ccc(O)cc2)=CC2=NCCc3c[nH]c1c32 [MAKALUVAMINE D] | > 100 µg/mL | 25 µg/mL (≈ 81.3 µM) | 100 µg/mL (≈ 325 µM) | > 100 µg/mL | 50 µg/mL (≈ 163 µM) | 24.6 µM | > 100 µg/mL | 148 µM | –
O=C1C(NC2Cc3cc(Br)c(O)cc3S2)=CC2=NCCc3c[nH]c1c32 (centres undefined) [MAKALUVAMINE F] | 25 µg/mL (≈ 60.1 µM) | 12.5 µg/mL (≈ 30 µM) | 100 µg/mL (≈ 240 µM) | 50 µg/mL (≈ 120 µM) | 3.12 µg/mL (≈ 7.51 µM) | 8.9 µM | > 100 µg/mL | 175 µM | –
